# Measured values from ChEMBL document CHEMBL2203156, “Design, synthesis and pharmacological characterization of coumarin-based fluorescent analogs of excitatory amino acid transporter subtype 1 selective inhibitors, UCPH-101 and UCPH-102” (Bioorg Med Chem, 2012).
# Target: Excitatory amino acid transporter 1 (Homo sapiens, UniProt P43003)
# Assay: Inhibition of [3H]-D-aspartate uptake at human EAAT1 expressed in HEK293 cells after 6 mins by scintillation counting
# Assay type: cell-based
# Conditions: read-out: IC50
# Summary of the method: (§1)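 Each transporter subtype stably expressed in its own HEK293 cell line. Inhibitor potency measured as block of [³H]-D-aspartate uptake into these cells and reported as IC₅₀ values.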
# Sequence of Excitatory amino acid transporter 1 (P43003 whole entry): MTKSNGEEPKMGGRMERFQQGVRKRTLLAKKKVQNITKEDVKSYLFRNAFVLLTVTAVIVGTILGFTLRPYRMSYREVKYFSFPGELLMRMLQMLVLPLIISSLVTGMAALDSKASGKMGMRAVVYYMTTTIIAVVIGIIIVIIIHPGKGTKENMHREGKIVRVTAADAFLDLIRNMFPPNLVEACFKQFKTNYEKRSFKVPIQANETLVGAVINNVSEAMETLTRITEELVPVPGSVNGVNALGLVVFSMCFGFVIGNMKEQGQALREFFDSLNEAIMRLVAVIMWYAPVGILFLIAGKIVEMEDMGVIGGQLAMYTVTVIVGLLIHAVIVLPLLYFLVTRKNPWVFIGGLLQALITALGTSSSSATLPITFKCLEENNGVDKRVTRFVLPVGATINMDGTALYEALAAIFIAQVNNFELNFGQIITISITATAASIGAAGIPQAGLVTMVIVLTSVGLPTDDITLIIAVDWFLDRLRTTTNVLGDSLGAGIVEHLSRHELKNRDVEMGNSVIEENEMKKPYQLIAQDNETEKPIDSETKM
row,IC50 [µM],Compound
1,14,CCN(CC)c1ccc2c(C3CC(=O)C4=C(C3)OC(N)=C(C#N)C4C)cc(=O)oc2c1 (stereo not drawn)
2,17,COc1ccc2c(C3CC(=O)C4=C(C3)OC(N)=C(C#N)C4C)cc(=O)oc2c1 (stereo not drawn)
3,> 300,CCN(CC)c1ccc2c(C)c(-c3ccc(C4C(C#N)=C(N)OC5=C4C(=O)CC(c4ccccc4)C5)cc3)c(=O)oc2c1 (stereo not drawn)
4,> 300,COc1ccc2c(C)c(-c3ccc(C4C(C#N)=C(N)OC5=C4C(=O)CC(c4ccccc4)C5)cc3)c(=O)oc2c1 (stereo not drawn)
5,> 300,CCN(CC)c1ccc2c(C3C(C#N)=C(N)OC4=C3C(=O)CC(c3cccc5ccccc35)C4)cc(=O)oc2c1 (stereo not drawn)
6,> 300,COc1ccc2c(C3C(C#N)=C(N)OC4=C3C(=O)CC(c3ccccc3)C4)cc(=O)oc2c1 (stereo not drawn)

# Same assay, conditions: read-out: pIC50 (converted)
row,IC50 [µM],Compound
1,16.2,COc1ccc2c(C3CC(=O)C4=C(C3)OC(N)=C(C#N)C4C)cc(=O)oc2c1 (stereo not drawn)
2,> 316,CCN(CC)c1ccc2c(C)c(-c3ccc(C4C(C#N)=C(N)OC5=C4C(=O)CC(c4ccccc4)C5)cc3)c(=O)oc2c1 (stereo not drawn)
3,> 316,COc1ccc2c(C)c(-c3ccc(C4C(C#N)=C(N)OC5=C4C(=O)CC(c4ccccc4)C5)cc3)c(=O)oc2c1 (stereo not drawn)
4,> 316,CCN(CC)c1ccc2c(C3C(C#N)=C(N)OC4=C3C(=O)CC(c3cccc5ccccc35)C4)cc(=O)oc2c1 (stereo not drawn)
5,> 316,COc1ccc2c(C3C(C#N)=C(N)OC4=C3C(=O)CC(c3ccccc3)C4)cc(=O)oc2c1 (stereo not drawn)

# Target: T1, Excitatory amino acid transporter 3 (Homo sapiens, UniProt P43005)
# T1 sequence (P43005 whole entry): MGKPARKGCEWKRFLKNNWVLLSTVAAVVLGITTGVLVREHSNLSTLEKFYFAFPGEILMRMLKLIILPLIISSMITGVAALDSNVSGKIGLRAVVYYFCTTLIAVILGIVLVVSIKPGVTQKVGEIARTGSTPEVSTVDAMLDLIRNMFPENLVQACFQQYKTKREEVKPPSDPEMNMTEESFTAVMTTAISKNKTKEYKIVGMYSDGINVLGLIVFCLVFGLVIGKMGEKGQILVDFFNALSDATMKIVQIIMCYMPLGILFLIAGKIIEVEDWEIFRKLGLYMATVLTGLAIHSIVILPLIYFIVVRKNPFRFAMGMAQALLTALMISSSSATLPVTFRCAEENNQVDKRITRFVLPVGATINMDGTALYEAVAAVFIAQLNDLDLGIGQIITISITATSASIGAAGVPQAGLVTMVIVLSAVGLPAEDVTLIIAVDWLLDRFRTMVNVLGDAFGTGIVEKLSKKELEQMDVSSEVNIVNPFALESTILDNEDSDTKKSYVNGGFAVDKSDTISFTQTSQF
# Assay: Inhibition of [3H]-D-aspartate uptake at human EAAT3 expressed in HEK293 cells after 6 mins by scintillation counting
# Assay type: cell-based
# Conditions: not given
# Summary of the method: as §1
row,IC50 [µM],Compound
1,> 300,CCN(CC)c1ccc2c(C3CC(=O)C4=C(C3)OC(N)=C(C#N)C4C)cc(=O)oc2c1 (stereo not drawn)
2,> 300,COc1ccc2c(C3CC(=O)C4=C(C3)OC(N)=C(C#N)C4C)cc(=O)oc2c1 (stereo not drawn)
3,> 300,CCN(CC)c1ccc2c(C)c(-c3ccc(C4C(C#N)=C(N)OC5=C4C(=O)CC(c4ccccc4)C5)cc3)c(=O)oc2c1 (stereo not drawn)
4,> 300,COc1ccc2c(C)c(-c3ccc(C4C(C#N)=C(N)OC5=C4C(=O)CC(c4ccccc4)C5)cc3)c(=O)oc2c1 (stereo not drawn)
5,> 300,CCN(CC)c1ccc2c(C3C(C#N)=C(N)OC4=C3C(=O)CC(c3cccc5ccccc35)C4)cc(=O)oc2c1 (stereo not drawn)
6,> 300,COc1ccc2c(C3C(C#N)=C(N)OC4=C3C(=O)CC(c3ccccc3)C4)cc(=O)oc2c1 (stereo not drawn)

# Target: Excitatory amino acid transporter 2 (Homo sapiens, UniProt P43004)
# Sequence (P43004 whole entry): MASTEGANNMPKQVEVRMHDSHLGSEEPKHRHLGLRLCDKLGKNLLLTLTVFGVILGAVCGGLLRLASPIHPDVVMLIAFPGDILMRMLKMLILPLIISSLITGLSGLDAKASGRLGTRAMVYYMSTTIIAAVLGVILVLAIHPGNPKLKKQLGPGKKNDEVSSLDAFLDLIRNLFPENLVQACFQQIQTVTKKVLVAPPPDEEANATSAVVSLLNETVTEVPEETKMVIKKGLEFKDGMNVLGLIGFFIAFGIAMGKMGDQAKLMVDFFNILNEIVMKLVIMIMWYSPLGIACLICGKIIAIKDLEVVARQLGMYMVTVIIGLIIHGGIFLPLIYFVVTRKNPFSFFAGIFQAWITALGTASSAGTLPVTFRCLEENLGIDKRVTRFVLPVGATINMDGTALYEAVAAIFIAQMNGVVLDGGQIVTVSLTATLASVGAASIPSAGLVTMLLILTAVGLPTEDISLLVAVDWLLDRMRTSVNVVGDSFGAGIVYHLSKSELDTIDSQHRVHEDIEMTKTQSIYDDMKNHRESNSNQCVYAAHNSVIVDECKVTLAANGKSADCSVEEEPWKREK
# Assay: Inhibition of [3H]-D-aspartate uptake at human EAAT2 expressed in HEK293 cells after 6 mins by scintillation counting
# Assay type: cell-based
# Conditions: not given
# Summary of the method: as §1
row,IC50 [µM],Compound
1,> 300,CCN(CC)c1ccc2c(C3CC(=O)C4=C(C3)OC(N)=C(C#N)C4C)cc(=O)oc2c1 (stereo not drawn)
2,> 300,COc1ccc2c(C3CC(=O)C4=C(C3)OC(N)=C(C#N)C4C)cc(=O)oc2c1 (stereo not drawn)
3,> 300,CCN(CC)c1ccc2c(C)c(-c3ccc(C4C(C#N)=C(N)OC5=C4C(=O)CC(c4ccccc4)C5)cc3)c(=O)oc2c1 (stereo not drawn)
4,> 300,COc1ccc2c(C)c(-c3ccc(C4C(C#N)=C(N)OC5=C4C(=O)CC(c4ccccc4)C5)cc3)c(=O)oc2c1 (stereo not drawn)
5,> 300,CCN(CC)c1ccc2c(C3C(C#N)=C(N)OC4=C3C(=O)CC(c3cccc5ccccc35)C4)cc(=O)oc2c1 (stereo not drawn)
6,> 300,COc1ccc2c(C3C(C#N)=C(N)OC4=C3C(=O)CC(c3ccccc3)C4)cc(=O)oc2c1 (stereo not drawn)
